Results as given in ChEMBL document CHEMBL1145827, “Structure-activity relationship comparison of (S)-2beta-substituted 3alpha-(bis[4-fluorophenyl]methoxy)tropanes and (R)-2beta-substituted 3beta-(3,4-dichlorophenyl)tropanes at the dopamine transporter” (J Med Chem, 2003).

Columns and labels:
[1] = target: T1, Sodium-dependent dopamine transporter (Rattus norvegicus, UniProt P23977); experiment: In vitro potency for inhibiting [3H]- dopamine uptake was determined; assay type: functional
How it was run: (§1)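 [3H]Dopamine uptake inhibition in rat brain synaptosomes, reported as IC50.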

[2] = target: Sodium-dependent serotonin transporter (Rattus norvegicus, UniProt P31652); experiment: Binding affinity towards serotonin transporter using [3H]citalopram as radioligand was determined
Sequence of Sodium-dependent serotonin transporter (P31652 whole entry): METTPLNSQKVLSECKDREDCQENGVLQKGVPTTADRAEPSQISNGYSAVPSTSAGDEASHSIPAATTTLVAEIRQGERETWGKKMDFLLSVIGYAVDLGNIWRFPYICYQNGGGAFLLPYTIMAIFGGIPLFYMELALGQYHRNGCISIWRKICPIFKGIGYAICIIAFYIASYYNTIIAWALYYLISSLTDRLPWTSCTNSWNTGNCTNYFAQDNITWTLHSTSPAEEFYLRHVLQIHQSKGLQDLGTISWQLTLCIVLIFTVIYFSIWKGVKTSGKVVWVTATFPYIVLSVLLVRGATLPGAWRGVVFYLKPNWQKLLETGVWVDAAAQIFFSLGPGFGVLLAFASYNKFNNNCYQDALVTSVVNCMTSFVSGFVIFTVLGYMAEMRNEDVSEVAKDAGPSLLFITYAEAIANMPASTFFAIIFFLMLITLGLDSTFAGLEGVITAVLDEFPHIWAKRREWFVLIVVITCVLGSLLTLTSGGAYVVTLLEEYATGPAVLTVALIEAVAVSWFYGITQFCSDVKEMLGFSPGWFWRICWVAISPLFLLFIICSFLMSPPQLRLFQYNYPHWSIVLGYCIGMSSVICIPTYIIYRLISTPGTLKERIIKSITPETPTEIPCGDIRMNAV
How it was run: (§2)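 Radioligand displacement binding for SERT, NET and muscarinic receptors. Ki from at least three independent experiments, each run in triplicate.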

[3] = target: T2, Muscarinic acetylcholine receptor M1 (Rattus norvegicus, UniProt P08482); experiment: Binding affinity towards Muscarinic acetylcholine receptor M1 using [3H]pirenzepine as radioligand was determined; how it was run: as §2
T2 sequence (P08482 whole entry): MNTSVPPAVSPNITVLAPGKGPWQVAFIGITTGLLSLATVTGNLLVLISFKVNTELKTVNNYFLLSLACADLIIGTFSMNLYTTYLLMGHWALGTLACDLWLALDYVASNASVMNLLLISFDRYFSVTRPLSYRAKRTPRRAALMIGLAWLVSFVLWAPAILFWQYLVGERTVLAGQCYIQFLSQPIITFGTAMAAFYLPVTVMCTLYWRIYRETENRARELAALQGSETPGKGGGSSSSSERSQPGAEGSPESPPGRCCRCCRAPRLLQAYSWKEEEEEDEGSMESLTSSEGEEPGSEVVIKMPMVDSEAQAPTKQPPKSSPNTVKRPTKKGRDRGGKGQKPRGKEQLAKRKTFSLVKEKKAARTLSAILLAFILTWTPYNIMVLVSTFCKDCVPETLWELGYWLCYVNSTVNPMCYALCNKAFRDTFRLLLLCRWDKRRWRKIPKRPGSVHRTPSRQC

[4] = target: Norepinephrine transporter (Rattus norvegicus, UniProt Q9WTR4); experiment: Binding affinity towards norepinephrine transporter using [3H]nisoxetine as radioligand was determined; how it was run: as §2
Sequence of Norepinephrine transporter (Q9WTR4 whole entry): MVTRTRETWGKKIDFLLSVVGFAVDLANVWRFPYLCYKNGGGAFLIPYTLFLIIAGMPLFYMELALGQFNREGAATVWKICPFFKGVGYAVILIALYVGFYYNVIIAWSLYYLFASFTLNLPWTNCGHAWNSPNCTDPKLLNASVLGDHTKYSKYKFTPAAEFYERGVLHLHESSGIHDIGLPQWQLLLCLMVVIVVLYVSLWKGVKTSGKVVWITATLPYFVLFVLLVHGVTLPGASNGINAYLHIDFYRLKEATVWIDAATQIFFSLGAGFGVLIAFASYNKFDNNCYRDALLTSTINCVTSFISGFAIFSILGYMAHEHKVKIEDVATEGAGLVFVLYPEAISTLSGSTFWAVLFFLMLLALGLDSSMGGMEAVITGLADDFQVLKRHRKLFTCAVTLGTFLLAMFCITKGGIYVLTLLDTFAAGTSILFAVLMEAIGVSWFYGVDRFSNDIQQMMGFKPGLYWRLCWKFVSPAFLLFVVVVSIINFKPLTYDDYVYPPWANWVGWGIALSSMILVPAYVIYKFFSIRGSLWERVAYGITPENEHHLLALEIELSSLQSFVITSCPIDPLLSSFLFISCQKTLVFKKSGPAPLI

[5] = target: T1, Sodium-dependent dopamine transporter; experiment: In vitro dopamine transporter binding affinity using [3H]WIN-35428 as radioligand was determined
[6] = target: T1, Sodium-dependent dopamine transporter; experiment: Binding affinity towards dopamine transporter
How it was run: (§3)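 Rat brain DAT, radioligand displacement with [3H]WIN 35,428. Ki from at least three independent experiments, each run in triplicate.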

[7] = target: T1, Sodium-dependent dopamine transporter; experiment: In vitro potency for inhibiting [3H]- dopamine uptake in rat brain was determined; assay type: functional, tissue-based; how it was run: as §1
[8] = target: T1, Sodium-dependent dopamine transporter; experiment: In vitro inhibitory activity of dopamine transporter using [3H]WIN-35428 as radioligand was determined; how it was run: as §3

T1 sequence (P23977 whole entry): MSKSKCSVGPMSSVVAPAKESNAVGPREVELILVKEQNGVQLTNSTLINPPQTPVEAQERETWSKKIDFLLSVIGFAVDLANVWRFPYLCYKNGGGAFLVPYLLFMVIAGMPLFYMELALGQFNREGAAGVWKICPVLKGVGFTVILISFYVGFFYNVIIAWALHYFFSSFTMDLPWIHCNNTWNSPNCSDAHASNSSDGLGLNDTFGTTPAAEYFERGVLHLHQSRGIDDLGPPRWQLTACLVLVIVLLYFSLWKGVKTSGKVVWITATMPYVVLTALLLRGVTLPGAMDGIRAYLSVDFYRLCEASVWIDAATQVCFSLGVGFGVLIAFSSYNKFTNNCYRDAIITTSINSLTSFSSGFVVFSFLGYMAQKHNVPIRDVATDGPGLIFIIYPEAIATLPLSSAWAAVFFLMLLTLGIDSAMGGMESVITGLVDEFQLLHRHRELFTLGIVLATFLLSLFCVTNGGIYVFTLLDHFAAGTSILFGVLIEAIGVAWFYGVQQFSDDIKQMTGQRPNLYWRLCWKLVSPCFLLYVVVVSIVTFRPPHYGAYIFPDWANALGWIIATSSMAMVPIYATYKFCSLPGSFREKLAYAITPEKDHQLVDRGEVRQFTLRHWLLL

| SMILES | IC50 [1] [nM] | Ki [4] [nM] | Ki [5] [nM] | further results |
| --- | --- | --- | --- | --- |
| COC(=O)[C@@H]1C2CCC(C[C@@H]1OC(c1ccc(F)cc1)c1ccc(F)cc1)N2C (some centres undefined) | 1.5 |  |  |  |
| CC(C)OC(=O)[C@@H]1C2CCC(C[C@@H]1OC(c1ccc(F)cc1)c1ccc(F)cc1)N2C (single isomer, unassigned; (+)) |  | 642 |  | Ki [2]: 12000 nM; Ki [3]: 2680 nM |
| CN1C2CCC1[C@@H](C(=O)OCCc1ccccc1)[C@@H](c1ccc(Cl)c(Cl)c1)C2 (some centres undefined) |  |  | 10.9 | Ki [6]: 100 nM; IC50 [7]: 3.2 nM |
| CN1C2CCC1[C@@H](C(=O)OCCc1ccc(N=[N+]=[N-])c(I)c1)[C@@H](c1ccc(Cl)c(Cl)c1)C2 (some centres undefined) |  |  |  | IC50 [8]: 14.5 nM |
| CN1C2CCC1[C@@H](C(=O)OCCc1ccc(N=[N+]=[N-])c(I)c1)[C@@H](OC(c1ccc(F)cc1)c1ccc(F)cc1)C2 (some centres undefined) |  |  |  | IC50 [8]: 210 nM |
| COC(=O)[C@@H]1C2CCC(C[C@@H]1c1ccc(Cl)c(Cl)c1)N2C (some centres undefined) |  | 15.8 | 6.3 | Ki [2]: 1.46 nM; Ki [3]: 3140 nM; Ki [6]: 100 nM; IC50 [7]: 1.4 nM |
| CN1C2CCC1[C@@H](C(=O)OCc1ccccc1)[C@@H](OC(c1ccc(F)cc1)c1ccc(F)cc1)C2 (some centres undefined) | 2.2 |  | 48.4 |  |
| COC(=O)[C@@H]1C2CCC(C[C@@H]1OC(c1ccc(F)cc1)c1ccc(F)cc1)N2C (single isomer, unassigned; (+)) |  | 269 |  |  |
| CN1C2CCC1[C@@H](C(=O)OCc1ccccc1)[C@@H](c1ccc(Cl)c(Cl)c1)C2 (some centres undefined) |  |  | 34.7 | Ki [6]: 100 nM; IC50 [7]: 19 nM |
| CN1C2CCC1[C@@H](C(=O)OCCc1ccc([N+](=O)[O-])cc1)[C@@H](OC(c1ccc(F)cc1)c1ccc(F)cc1)C2 (some centres undefined) | 3.3 |  | 97.7 |  |
| CN1C2CCC1[C@@H](C(=O)OCCc1ccc(N)c(I)c1)[C@@H](OC(c1ccc(F)cc1)c1ccc(F)cc1)C2 (some centres undefined) |  |  | 42.3 |  |
| CN1C2CCC1[C@@H](C(=O)OCCc1ccc(N)cc1)[C@@H](OC(c1ccc(F)cc1)c1ccc(F)cc1)C2 (some centres undefined) | 8 | 1340 | 36.7 | Ki [2]: 1500 nM; Ki [3]: 263 nM |
| CN1C2CCC1[C@@H](C(=O)OCCc1ccccc1)[C@@H](OC(c1ccc(F)cc1)c1ccc(F)cc1)C2 (some centres undefined) | 2.6 |  | 36.7 |  |
| CN1C2CCC1[C@@H](C(=O)OCCc1ccccc1)[C@@H](OC(c1ccc(F)cc1)c1ccc(F)cc1)C2 (single isomer, unassigned; (+)) |  | 1030 |  | Ki [2]: 3160 nM; Ki [3]: 354 nM |
| CC(C)OC(=O)[C@@H]1C2CCC(C[C@@H]1c1ccc(Cl)c(Cl)c1)N2C (some centres undefined) |  |  | 17.9 | Ki [6]: 100 nM; IC50 [7]: 2.7 nM |
| CN1C2CCC1[C@@H](C(=O)OCCc1ccc(N=C=S)cc1)[C@@H](OC(c1ccc(F)cc1)c1ccc(F)cc1)C2 (some centres undefined) |  |  |  | IC50 [8]: 537 nM |
| CN1C2CCC1[C@@H](C(=O)OCc1ccccc1)[C@@H](OC(c1ccc(F)cc1)c1ccc(F)cc1)C2 (single isomer, unassigned; (+)) |  | 2230 |  | Ki [2]: 2040 nM; Ki [3]: 4380 nM |
| CCOC(=O)[C@@H]1C2CCC(C[C@@H]1c1ccc(Cl)c(Cl)c1)N2C (some centres undefined) |  |  | 5.54 | Ki [6]: 100 nM; IC50 [7]: 1.9 nM |
| CCOC(=O)[C@@H]1C2CCC(C[C@@H]1OC(c1ccc(F)cc1)c1ccc(F)cc1)N2C (some centres undefined) | 1.8 | 629 | 16.4 |  |
| CC(C)OC(=O)[C@@H]1C2CCC(C[C@@H]1OC(c1ccc(F)cc1)c1ccc(F)cc1)N2C (some centres undefined) | 6.2 |  | 30.3 |  |
